Data taken from ChEMBL document CHEMBL4308830, “Design, Synthesis, and Characterization of 4-Undecylpiperidine-2-carboxamides as Positive Allosteric Modulators of the Serotonin (5-HT) 5-HT2C Receptor” (J Med Chem, 2018).
Activity calls are given as the source filed them.

How the values were obtained:
Rattus norvegicus [1] = test: Suppression of spontaneous locomotor activity in Sprague-Dawley rat assessed as reduction in total ambulation at 5 mg/kg, ip administered as single dose measured for 30 mins; type: functional, organism-based
In short: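 Male Sprague–Dawley rats naive to activity monitors (n = 7–8/group) received saline (1 mL/kg ip) or compound (0.5, 1 or 5 mg/kg ip) immediately before testing. Ambulations and vertical counts were taken in 5 min bins for 90 min and totalled over the first 30 min. Analysis: one-way ANOVA with Dunnett's comparisons to vehicle.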

[2] = target: T1, 5-hydroxytryptamine receptor 2C (Homo sapiens) (UniProt P28335); test: Positive allosteric modulation of human 5-HT2CR expressed in CHO cells assessed as increase in 5-HT-induced intracellular calcium release at 0.000001 to 1 uM preincubated for 15 mins followed by 5-HT addition by calcium-4 dye based FLIPR assay; type: functional, cell-based
T1 sequence (whole entry): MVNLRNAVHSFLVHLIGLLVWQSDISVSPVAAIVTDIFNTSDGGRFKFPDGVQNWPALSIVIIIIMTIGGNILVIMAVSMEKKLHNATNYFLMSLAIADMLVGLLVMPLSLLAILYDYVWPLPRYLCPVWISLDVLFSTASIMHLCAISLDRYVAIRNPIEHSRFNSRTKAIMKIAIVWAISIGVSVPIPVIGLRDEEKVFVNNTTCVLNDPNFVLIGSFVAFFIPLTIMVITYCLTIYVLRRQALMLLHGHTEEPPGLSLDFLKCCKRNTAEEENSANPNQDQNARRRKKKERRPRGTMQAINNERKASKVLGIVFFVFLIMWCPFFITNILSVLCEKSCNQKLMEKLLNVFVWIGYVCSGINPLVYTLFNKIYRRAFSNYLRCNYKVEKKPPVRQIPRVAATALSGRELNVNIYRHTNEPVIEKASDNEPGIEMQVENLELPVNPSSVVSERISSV
In short: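 CHO cells stably expressing human unedited (INI) 5-HT2CR, passages 6–16, grown at 37 °C in medium with 5% FBS and hygromycin. Plated cells were serum-starved 3 h, then loaded 60 min at 37 °C plus 15 min at room temperature with Calcium 4 dye and 2.5 mM probenecid in HBSS pH 7.4. Compound (1 pM, 1 nM, 1 μM) was added 15 min before 5-HT (10 pM–10 μM), and fluorescence peak height was read.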

Rattus norvegicus [3] = test: Reduction in cocaine cue reactivity in Sprague-Dawley rat assessed as decrease in active lever presses at 1 mg/kg, ip administered as single dose 15 mins prior to self administration of cocaine; type: functional, organism-based
In short: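 Catheterized male Sprague–Dawley rats self-administered cocaine (0.75 mg/kg/infusion iv, each paired with light/pump cue) in 14 daily 180 min sessions, reaching FR5 stability. After 24 h they received saline (1 mL/kg ip) or compound (1 mg/kg ip) 15 min before a cue reactivity test.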

Measured: Activity

CCCCCCCCCCC[C@@H]1CCN[C@H](C(=O)NCC(O)CO)C1 (relative stereo)
active: all assays above
